Laboratory results taken from article PMC8419023 (Structure (London, England : 1993), 2021).
Numbering of substitutions follows the chain as printed. In names and notes the source's numbering stands.

Assays:
[1] = biological target: CDK2-cyclin A (Homo sapiens, UniProt P20248+P24941); assay: GST pull down, CDK2-cyclin A; type: binding; settings: 25 mM HEPES pH 7.5, 150 mM NaCl, 1 mM DTT, 0.01% NP-40; 1 h, 4°C; SDS-PAGE; three experiments; Figure 1B
Outline: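 Bacterially expressed proteins: CDK2 (1–298) as a GST fusion, cyclin A (1–432 or 173–432) as a 6XHis fusion. […] Incubated 1 h at 4 °C with mild agitation, washed three times in binding buffer, and bound material analysed by SDS-PAGE; repeated 2–3 times.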

[2] = biological target: CDK2-cyclin A (Surface 2, hydrophobic patch); assay: Fluorescence polarization displacement of FITC-p27^27−36 from CDK2-cyclin A; type: binding, human

B1: Skp2^Δ1−88: Skp2 lacking the first 88 residues (protein)
chain 1: RENFPGVSWDSLPDELLLGIFSCLCLPELLKVSGVCKRWYRLASDESLWQTLDLTGKNLHPDVTGRLLSQGVIAFRCPRSFMDQPLAEHFSPFRVQHMDLSNSVIEVSTLHGILSQCSKLQNLSLEGLRLSDPIVNTLAKNSNLVRLNLSGCSGFSEFALQTLLSSCSRLDELNLSWCFDFTEKHVQVAVAHVSETITQLNLSGYRKNLQKSDLSTLVRRCPNLVHLDLSDSVMLKNDCFQEFFQLNYLQHLSLSRCYDIIPETLLELGEIPTLKTLQVFGIVPDGTLQLLKEALPHLQINCSHFTTIARPTIGNKKNQEIWGIKCRLTLQKPSCL
chain 2: MPSIKLQSSDGEIFEVDVEIAKQSVTIKTMLEDLGMDPVPLPNVNAAILKKVIQWCTHHKDDPGSGGTDDIPVWDQEFLKVDQGTLFELILAANYLDIKGLLDVTCKTVANMIKGKTPEEIRKTFNIKNDFTEEEEAQVRKENQWCEEK
modifications: left off: GST, end not stated, kept | His6, end not stated, state not stated
pull down / binding of CDK2-cyclin A^173−432 with or without Cks1 [1]: could not bind CDK2-cyclin A in the absence of Cks1

B2: F79A/I81A/R83A: full length Skp2 (Skp1-Skp2^1−424) with Motif 2 mutation F79A/I81A/R83A (protein)
chain 1: MHRKHLQEIPDLSSNVATSFTWGWDSSKTSELLSGMGVSALEKEEPDSENIPQELLSNLGHPESPPRKRLKSKGSDKDAVAVARPKLNRENFPGVSWDSLPDELLLGIFSCLCLPELLKVSGVCKRWYRLASDESLWQTLDLTGKNLHPDVTGRLLSQGVIAFRCPRSFMDQPLAEHFSPFRVQHMDLSNSVIEVSTLHGILSQCSKLQNLSLEGLRLSDPIVNTLAKNSNLVRLNLSGCSGFSEFALQTLLSSCSRLDELNLSWCFDFTEKHVQVAVAHVSETITQLNLSGYRKNLQKSDLSTLVRRCPNLVHLDLSDSVMLKNDCFQEFFQLNYLQHLSLSRCYDIIPETLLELGEIPTLKTLQVFGIVPDGTLQLLKEALPHLQINCSHFTTIARPTIGNKKNQEIWGIKCRLTLQKPSCL
chain 2: B1 chain 2
modifications: left off: GST, end not stated, cleaved | His6, end not stated, cleaved
IC50 ([2]; 25 nM FITC-p27^27−36, CDK2-cyclin A 6.25 μM, HEPES pH 7.5, 30 min, N=4, Figure 3E): not determinable | displacement of FITC-p27^27−36 (in words) ([2]; CDK2-cyclin A 6.25 μM, N=4, Figure 3E): greatly compromised for this function

B3: 4A mutant of Skp2^1−424: full-length Skp2 with L32A/L33A/S39A/L41A (Motif 1 mutant) (protein)
chain 1: B2 chain 1 with L32A, L33A, S39A, L41A, A79F, A81I, A83R
chain 2: B1 chain 2
modifications: left off: GST, end not stated, cleaved | His6, end not stated, cleaved
loss of displacement effectiveness versus wild-type ([2]; mutant versus wild-type Skp2^1−424, FITC-p27^27−36, Figure 4F): 3 fold
